ChEMBL document CHEMBL4041511, “Synthesis of coumaperine derivatives: Their NF-κB inhibitory effect, inhibition of cell migration and their cytotoxic activity” (Eur J Med Chem, 2017)
In brackets after ≈: the same amount, converted by molar mass. Activity calls are given as the source filed them. The rule behind the calls is not given here.

Tests used:
Homo sapiens [1] = species on record: Homo sapiens; assay: Inhibition of NF-kappaB in human L428 cells at 30 ug/ml after 2 hrs by luciferase reporter gene assay relative to control; type: cell-based
Method in brief: (§1)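 L428 cells stably carrying NF-κB-luciferase reporter (kept in 500 µg/ml G418), 10⁶ per well in 1 ml medium with DMSO solvent and compound (10-50 μg/ml) for 2 h, triplicate wells. Lysates assayed for luciferase, luminescence normalized to Bradford protein. Solvent control = 100%; Nuphar extract positive control; mean and SD of three independent experiments.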

Homo sapiens [2] = species on record: Homo sapiens; assay: Inhibition of NF-kappaB in human L428 cells after 2 hrs by luciferase reporter gene assay; type: cell-based; method in brief: as §1
Homo sapiens [3] = species on record: Homo sapiens; assay: Inhibition of NF-kappaB in human L428 cells at 20 ug/ml after 2 hrs by luciferase reporter gene assay relative to control; type: cell-based; method in brief: as §1
Homo sapiens [4] = species on record: Homo sapiens; assay: Inhibition of NF-kappaB in human L428 cells at 50 ug/ml after 2 hrs by luciferase reporter gene assay relative to control; type: cell-based; method in brief: as §1
Homo sapiens [5] = species on record: Homo sapiens; assay: Inhibition of NF-kappaB in human L428 cells at 40 ug/ml after 2 hrs by luciferase reporter gene assay relative to control; type: cell-based; method in brief: as §1
Homo sapiens [6] = species on record: Homo sapiens; assay: Inhibition of NF-kappaB in human L428 cells at 10 ug/ml after 2 hrs by luciferase reporter gene assay relative to control; type: cell-based; method in brief: as §1
L-428 [7] = assay: Inhibition of NFkappaB p50 subunit expression in cytosolic fractions of human L428 cells at 10 to 40 ug/ml after 2 hrs by Western method; type: functional, cell-based
Method in brief: (§2)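 10 x 10^6 L428 cells per sample exposed 2 h to various concentrations or DMSO. Cytosolic and nuclear fractions prepared by hypotonic lysis, needle shearing and high-salt nuclear extraction. 40 µg protein (Bradford) run on 10% SDS-PAGE, immunoblotted for p50, p65, RelB; β-actin and Lamin B loading controls; ECL detection. At least three independent experiments.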

L-428 [8] = assay: Inhibition of RelB protein expression in cytosolic fractions of human L428 cells at 10 to 40 ug/ml after 2 hrs by Western method; type: functional, cell-based; method in brief: as §2
L-428 [9] = assay: Inhibition of NFkappaB p65 subunit expression in cytosolic fractions of human L428 cells at 10 to 40 ug/ml after 2 hrs by Western method; type: functional, cell-based; method in brief: as §2
L-428 [10] = assay: Inhibition of NFkappaB p50 subunit expression in nuclear fractions of human L428 cells at 10 to 40 ug/ml after 2 hrs by Western method; type: functional, cell-based; method in brief: as §2
L-428 [11] = assay: Inhibition of RelB protein expression in nuclear fractions of human L428 cells at 10 to 40 ug/ml after 2 hrs by Western method; type: functional, cell-based; method in brief: as §2
L-428 [12] = assay: Inhibition of NFkappaB p65 subunit expression in nuclear fractions of human L428 cells at 10 to 40 ug/ml after 2 hrs by Western method; type: functional, cell-based; method in brief: as §2
L-428 [13] = assay: Cytotoxicity against human L428 cells assessed as reduction in cell viability after 48 hrs by XTT assay; type: functional, cell-based; details: for IC50: L-428, 48 h
Method in brief: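 L428 Hodgkin's lymphoma cells (RPMI 1640; lack IκBα, constitutive NF-κB), 3 x 10^4 per well in 200 µl, treated with graded concentrations for 48 h at 37 °C in triplicate. XTT added for 4 h at 37 °C, absorbance read at 450 nm. Control = 100% survival; mean and SD of three independent experiments.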

A549 [14] = assay: Anti-migratory activity against human A549 cells assessed as reduction in wound closure at 10 ug/ml after 48 hrs by wound scratch assay; type: functional, cell-based
Method in brief: (§3)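 A549 cells seeded in 6-well plates without compound; after monolayer formed (24 h), compound or DMSO vehicle added and monolayer scratched. Wound closure recorded after 48 h; concentrations 2-10 μg/ml. Representative of three independent experiments.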

A549 [15] = assay: Cytotoxicity against human A549 cells assessed as reduction in cell viability after 48 hrs by XTT assay; type: functional, cell-based; details: A549, 48 h
Method in brief: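 A549 cells (DMEM, 10% heat-inactivated FBS, L-glutamine, Pen-Strep), 3 x 10^4 per well, left 24 h to form monolayer, then exposed to graded concentrations for 48 h in triplicate. XTT added, further 4 h at 37 °C, absorbance at 450 nm. Untreated control = 100% survival; mean and SD of three independent experiments.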

Mus musculus = species on record: Mus musculus; assay: Inhibition of LPS-induced NFkappaB activation in mouse RAW264.7 cells at 100 ug/ml after 24 hrs by luciferase reporter gene assay relative to control; type: cell-based
Homo sapiens [16] = species on record: Homo sapiens; assay: Inhibition of IL-1beta-induced NFkappaB activation in human OA chondrocytes at 100 ug/ml after 24 hrs by luciferase reporter gene assay relative to control; type: cell-based
L-428 [17] = assay: Inhibition of NFkappaB p65 subunit expression in cytosolic fractions of human L428 cells after 2 hrs by Western method; type: functional, cell-based; method in brief: as §2
Homo sapiens [18] = species on record: Homo sapiens; assay: Inhibition of NFkappaB p50 subunit in human L428 cells assessed as depletion of […] subunit from nucleus after 2 hrs by DAPI staining based confocal microscopic method; type: cell-based
Method in brief: (§4)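 L428 cells incubated 2 h at 37 °C with compound at 10 or 30 μg/ml, cytocentrifuged (900 rpm, 5 min), fixed in 8% formalin 20 min. Separate staining with anti-p65 or anti-p50 plus fluorescent secondary antibodies; nuclei stained with DAPI. Nuclear localization imaged by confocal microscopy.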

A549 [19] = assay: Anti-migratory activity against human A549 cells assessed as reduction in wound closure at 5 ug/ml after 48 hrs by wound scratch assay; type: functional, cell-based; method in brief: as §3
L-428 [20] = assay: Inhibition of NFkappaB p65 subunit expression in nuclear fractions of human L428 cells after 2 hrs by Western method; type: functional, cell-based; method in brief: as §2
L-428 [21] = assay: Inhibition of NFkappaB p50 subunit expression in cytosolic fractions of human L428 cells after 2 hrs by Western method; type: functional, cell-based; method in brief: as §2
[22] = biological target: Transcription factor p65 (Homo sapiens) (UniProt Q04206); assay: Inhibition of NFkappaB p65 subunit in human L428 cells assessed as depletion of p65 subunit from nucleus after 2 hrs by DAPI staining based confocal microscopic method; type: cell-based; method in brief: as §4
L-428 [23] = assay: Inhibition of NFkappaB p50 subunit expression in nuclear fractions of human L428 cells after 2 hrs by Western method; type: functional, cell-based; method in brief: as §2
L-428 [24] = assay: Inhibition of RelB protein expression in nuclear fractions of human L428 cells at 5 to 30 ug/ml after 2 hrs by Western method; type: functional, cell-based; method in brief: as §2
L-428 [25] = assay: Inhibition of RelB protein expression in cytosolic fractions of human L428 cells at 5 to 30 ug/ml after 2 hrs by Western method; type: functional, cell-based; method in brief: as §2

Sequence of Transcription factor p65 (Homo sapiens) (Q04206 whole entry): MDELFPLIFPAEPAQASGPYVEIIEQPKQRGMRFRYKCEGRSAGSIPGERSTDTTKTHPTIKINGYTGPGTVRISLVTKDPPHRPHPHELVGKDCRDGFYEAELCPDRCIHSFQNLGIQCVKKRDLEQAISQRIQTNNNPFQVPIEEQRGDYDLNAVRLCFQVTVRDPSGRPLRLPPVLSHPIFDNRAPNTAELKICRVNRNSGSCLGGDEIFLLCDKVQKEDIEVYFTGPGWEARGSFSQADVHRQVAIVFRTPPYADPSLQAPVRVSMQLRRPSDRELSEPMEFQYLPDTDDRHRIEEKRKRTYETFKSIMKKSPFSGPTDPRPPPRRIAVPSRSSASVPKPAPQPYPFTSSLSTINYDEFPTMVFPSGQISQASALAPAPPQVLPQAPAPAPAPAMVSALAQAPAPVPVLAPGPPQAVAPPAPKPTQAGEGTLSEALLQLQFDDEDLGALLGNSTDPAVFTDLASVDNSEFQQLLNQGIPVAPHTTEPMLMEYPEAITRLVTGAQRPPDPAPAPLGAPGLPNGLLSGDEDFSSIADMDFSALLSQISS

Row | Structure (SMILES) | inhibition (Homo sapiens [1]) [%] | inhibition (Homo sapiens [2]) | inhibition (Homo sapiens [3]) [%] | inhibition (Homo sapiens [4]) [%] | inhibition (Homo sapiens [5]) [%] | inhibition (Homo sapiens [6]) [%] | also measured
1 | O=C(/C=C/C=C/C=C/c1ccc2c(c1)OCO2)N1CCCCC1 | 65.8 | Dose-dependent effect | 56.6 | 71.2 | 71 | 34 | –
2 | CN(C)c1ccc(/C=C/C=C/C(=O)N2CCCCC2)cc1 | 97.3 | Dose-dependent effect | 96.6 | 97.9 | 97.7 | 95.5 | inhibition (L-428 [7]): inactive; inhibition (L-428 [8]): inactive; inhibition (L-428 [9]): inactive; inhibition (L-428 [10]): inactive; inhibition (L-428 [11]): inactive; inhibition (L-428 [12]): inactive; Activity (L-428 [13]): Dose-dependent effect; IC50 (L-428 [13]): 0.39 µg/mL (≈ 1.37 µM); Activity (A549 [14]): Active; IC50 (A549 [15]): 69.1 µg/mL (≈ 243 µM)
3 | O=C(/C=C/C=C/c1ccc(OC2CCCC2)cc1)N1CCCCC1 | 63.2 | Dose-dependent effect | 61.7 | 72.2 | 69.7 | 57.6 | –
4 | COc1ccc(/C=C/C=C/C(=O)N2CCCCC2)cc1OC | 73.9 | Dose-dependent effect | 67.5 | 80.1 | 78.9 | 43.4 | –
5 | COc1cc(/C=C/C=C/C(=O)N2CCCCC2)cc(OC)c1OC | 53.1 | Dose-dependent effect | 44.6 | 59.8 | 56.9 | 34.1 | –
6 | O=C(/C=C/C=C/c1ccc2c(c1)OCO2)N1CCCCC1 | 85.1 | Dose-dependent effect | 67.5 | 90.2 | 86.6 | 67.3 | inhibition (Mus musculus): 75%; inhibition (Homo sapiens [16]): 90%
7 | COc1ccc(/C=C/C=C/C=C/C(=O)N2CCCCC2)cc1 | 44.8 | Dose-dependent effect | 34 | 51.8 | 50.7 | 26.4 | –
8 | CC(=O)Oc1ccc(/C=C/C=C/C(=O)N2CCCCC2)cc1 | 75.3 | Dose-dependent effect | 71.4 | 80.1 | 78.1 | 70.3 | –
9 | O=C(/C=C/C=C/c1ccc(O)cc1)N1CCCCC1 | 89.8 | Dose-dependent effect | 79.6 | 92.2 | 91.5 | 68.4 | –
10 | COc1ccc(/C=C/C=C/C(=O)N2CCCCC2)cc1 | 77.2 | Dose-dependent effect | 76.3 | 89.9 | 86.9 | 69.7 | inhibition (L-428 [17]): Dose-dependent effect; inhibition (L-428 [8]): inactive; inhibition (Homo sapiens [18]): Dose-dependent effect; Activity (A549 [19]): Active; inhibition (L-428 [11]): inactive; inhibition (L-428 [20]): Dose-dependent effect; Activity (L-428 [13]): Dose-dependent effect; IC50 (L-428 [13]): 16.8 µg/mL (≈ 62.1 µM); inhibition (L-428 [21]): Dose-dependent effect; inhibition [22]: Dose-dependent effect; IC50 (A549 [15]): 63.2 µg/mL (≈ 233 µM); inhibition (L-428 [23]): Dose-dependent effect
11 | COc1ccc(/C=C/C=C/C(=O)N2CCCCC2)c(OC)c1OC | 59.2 | Dose-dependent effect | 52.9 | 62.9 | 59.8 | 39.2 | –
12 | O=C(/C=C/C=C/c1ccccc1)N1CCCCC1 | 82.2 | Dose-dependent effect | 73.9 | 88.2 | 85.9 | 71.9 | inhibition (L-428 [17]): Dose-dependent effect; inhibition (L-428 [24]): inactive; inhibition (Homo sapiens [18]): Dose-dependent effect; inhibition (L-428 [25]): inactive; Activity (A549 [19]): Active; inhibition (L-428 [20]): Dose-dependent effect; Activity (L-428 [13]): Dose-dependent effect; IC50 (L-428 [13]): 43.2 µg/mL (≈ 179 µM); inhibition (L-428 [21]): Dose-dependent effect; inhibition [22]: Dose-dependent effect; IC50 (A549 [15]): 57.1 µg/mL (≈ 237 µM); inhibition (L-428 [23]): Dose-dependent effect
13 | CN(C)c1ccc(/C=C/C=C/C=C/C(=O)N2CCCCC2)cc1 | 56.8 | Dose-dependent effect | 56.2 | 59.9 | 57.2 | 37.2 | –
